In ChEMBL document CHEMBL3425440, “ent-Kaurane Diterpenoids from Chinese Liverworts and Their Antitumor Activities through Michael Addition As Detected in Situ by a Fluorescence Probe” (J Med Chem, 2015) one finds IC50 and Activity data, which are given here for two molecules.

Molecules are shown by their SMILES. Activity calls are given as the source filed them. The calls are words filed in the database; no cut-off is given here.

In one experiment the test system is K562. The experiment in a line: Cytotoxicity against human K562 cells assessed as cell viability after 24 hrs by MTT assay. The experiment is classed as functional, cell-based. Conditions: K562, 24 h. The method in brief:
(§1)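 Cells grown to about 50−70% confluence at 37 °C, 5% CO2, then exposed to compounds 24 h (DMSO vehicle control, cisplatin positive control). MTT (5 mg/mL stock) added for 4 h, formazan dissolved in DMSO, absorbance read at 570 nm. IC50 derived from percent viability; at least three independent experiments, mean ± SD.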
(Tetrazolium assays rely on reduction of a dye to a coloured formazan, in cell work by metabolically active cells.)
Consider `C=C1C(=O)[C@H]2C[C@]1(O)CC1=C2[C@]2(C)CCCC(C)(C)[C@H]2CC1`, for which the IC50 (usually the concentration at which inhibition is half-maximal) is 2.2 µM.

As to `C=C1C(=O)[C@@]23CC[C@H]4[C@@](C)(CCC[C@@]4(C)C(=O)OC)[C@@H]2CC[C@]1(O)C3`, the IC50 turned out to be 2.9 µM.

The next experiment relates to MDA-MB-231. The experiment in a line: Cytotoxicity against human MDA-MB-231 cells assessed as cell viability after 24 hrs by MTT assay. The experiment is classed as functional, cell-based. To be noted: MDA-MB-231, 24 h. The method in brief:
as §1
With `C=C1C(=O)[C@H]2C[C@]1(O)CC1=C2[C@]2(C)CCCC(C)(C)[C@H]2CC1`, the half-inhibitory concentration (IC50) was found to be 3.4 µM.

In the case of `C=C1C(=O)[C@@]23CC[C@H]4[C@@](C)(CCC[C@@]4(C)C(=O)OC)[C@@H]2CC[C@]1(O)C3`, the IC50 amounted to 5.2 µM.

Test system in a further experiment: not listed separately
Nature of the experiment: Cytotoxicity against human RWPE1 cells assessed as cell viability after 24 hrs by MTT assay. It counts as cell-based. To be noted: RWPE-1, 24 h. The method in brief: as §1
`C=C1C(=O)[C@H]2C[C@]1(O)CC1=C2[C@]2(C)CCCC(C)(C)[C@H]2CC1`: the IC50 was 6.3 µM.

On to `C=C1C(=O)[C@@]23CC[C@H]4[C@@](C)(CCC[C@@]4(C)C(=O)OC)[C@@H]2CC[C@]1(O)C3`, for which the IC50 was 7 µM.

The subject of the next experiment is PC-3. The experiment in a line: Induction of reactive oxygen species formation in human PC3 cells at 6 uM after 4 hrs by DCFH-DA staining-based flow cytometric analysis in presence of antioxidant N-acetylcysteine. The experiment is classed as functional, cell-based.
Settings: not given
The method in brief:
(§2)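 PC3 cells exposed to 6 μM compound for 4 h, with optional 5 mM NAC added 1 h beforehand. Loaded with 10 μM DCFH-DA at 37 °C for 30 min, washed, resuspended in PBS and read at once by flow cytometry. ROS expressed as ratio relative to control; Student's t test.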
In general terms: Flow cytometry measures light scatter and fluorescence of single cells or particles in a stream.
On to `C=C1C(=O)[C@@]23CC[C@H]4[C@@](C)(CCC[C@@]4(C)C(=O)OC)[C@@H]2CC[C@]1(O)C3`, for which the result was inactive.

Test system in a further experiment: not listed separately
Nature of the experiment: Cytotoxicity against human A172 cells assessed as cell viability after 24 hrs by MTT assay. It counts as functional, cell-based. To be noted: A 172, 24 h. The method in brief:
as §1
Regarding `C=C1C(=O)[C@H]2C[C@]1(O)CC1=C2[C@]2(C)CCCC(C)(C)[C@H]2CC1`, the concentration for half-maximal inhibition (IC50) is 2.7 µM.

The next experiment deals with PC-3. Nature of the experiment: Induction of reactive oxygen species formation in human PC3 cells at 6 uM by DCFH-DA staining-based flow cytometric analysis. The experiment is classed as functional, cell-based. To be noted: TDE = time-dependent effect. The method in brief:
as §2
For the molecule `C=C1C(=O)[C@@]23CC[C@H]4[C@@](C)(CCC[C@@]4(C)C(=O)OC)[C@@H]2CC[C@]1(O)C3`, the Activity result is “tde”.

For another experiment, the system named is PC-3. The experiment in a line: Reduction in total glutathione level in human PC3 cells at 6 uM by DNTB-based assay. The experiment is classed as functional, cell-based. Conditions: TDE = time-dependent effect. The method in brief: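 PC3 cells exposed to 6 μM compound for the indicated times, lysed by freeze–thaw in protein removal agent and supernatant collected. Total glutathione read with DTNB at 412 nm; GSSG read after masking GSH with 2-vinylpyridine; GSH taken as the difference. Expressed relative to control.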
Regarding `C=C1C(=O)[C@@]23CC[C@H]4[C@@](C)(CCC[C@@]4(C)C(=O)OC)[C@@H]2CC[C@]1(O)C3`, the Activity result is “tde”.

Test system in a further experiment: not listed separately
Nature of the experiment: Cytotoxicity against human SKOV3 cells assessed as cell viability after 24 hrs by MTT assay. To be noted: SK-OV-3, 24 h. The experiment is classed as functional, cell-based. The method in brief:
as §1
Consider `C=C1C(=O)[C@H]2C[C@]1(O)CC1=C2[C@]2(C)CCCC(C)(C)[C@H]2CC1`, for which the IC50 is 2.9 µM.

A further experiment concerns PC-3. The experiment in a line: Cytotoxicity against human PC3 cells assessed as decrease in cell viability at 6 uM after 24 hrs by MTT assay in presence of antioxidant N-acetylcysteine. It counts as functional, cell-based.
Settings: not given
The method in brief:
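PC3 cells pretreated with 5 mM NAC for 1 h, then given 6 μM compound with or without the antioxidant for 24 h. Viability read by MTT (formazan in DMSO, absorbance at 570 nm). Mean ± SD.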
For the molecule `C=C1C(=O)[C@@]23CC[C@H]4[C@@](C)(CCC[C@@]4(C)C(=O)OC)[C@@H]2CC[C@]1(O)C3`, the outcome was inactive.

Another experiment deals with PC-3. Nature of the experiment: Reduction in glutathione level in human PC3 cells at 6 uM preincubated for 4 hrs followed by fluorescence probe addition by 3-azido-7-(diethylamino)-2H-chromen-2-one fluorescence probe-based confocal microscopic analysis. It counts as functional, cell-based. Conditions: TDE = time-dependent effect. The method in brief:
(§3)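 PC3 cells on glass coverslips treated with compound for 4 h (5 μM NEM as thiol-scavenger control), fixed in cold methanol/acetone (1:1) for 5 min. Stained with 30 μM azidocoumarin probe, which fluoresces on reaction with thiols, for 1 h at room temperature in the dark. Mean cellular fluorescence quantified by confocal microscopy; mean ± SD.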
Take `C=C1C(=O)[C@@]23CC[C@H]4[C@@](C)(CCC[C@@]4(C)C(=O)OC)[C@@H]2CC[C@]1(O)C3`: the Activity entry was “tde”.

Test system in a further experiment: not listed separately
The experiment in a line: Cytotoxicity against human PC3 cells assessed as cell viability after 24 hrs by MTT assay. The experiment is classed as functional, cell-based. To be noted: PC-3, 24 h. The method in brief: as §1
Take `C=C1C(=O)[C@H]2C[C@]1(O)CC1=C2[C@]2(C)CCCC(C)(C)[C@H]2CC1`: the 50% inhibitory concentration (IC50) is 2.2 µM.

For the molecule `C=C1C(=O)[C@@]23CC[C@H]4[C@@](C)(CCC[C@@]4(C)C(=O)OC)[C@@H]2CC[C@]1(O)C3`, the IC50 worked out at 6.1 µM.

The next experiment deals with LNCaP. The experiment in a line: Cytotoxicity against human LNCAP cells assessed as cell viability after 24 hrs by MTT assay. The experiment is classed as functional, cell-based.
Settings: not given
The method in brief: as §1
Regarding `C=C1C(=O)[C@H]2C[C@]1(O)CC1=C2[C@]2(C)CCCC(C)(C)[C@H]2CC1`, the half-inhibitory concentration (IC50) was found to be 2.8 µM.

Another experiment concerns LoVo. The experiment in a line: Cytotoxicity against human LoVo cells assessed as cell viability after 24 hrs by MTT assay. It counts as functional, cell-based.
Settings: not given
The method in brief:
as §1
For the molecule `C=C1C(=O)[C@H]2C[C@]1(O)CC1=C2[C@]2(C)CCCC(C)(C)[C@H]2CC1`, the IC50 amounted to 2.3 µM.

Test system in a further experiment: not listed separately
Nature of the experiment: Cytotoxicity against human T24 cells assessed as cell viability after 24 hrs by MTT assay. To be noted: T-24, 24 h. It counts as functional, cell-based. The method in brief:
as §1
Take `C=C1C(=O)[C@H]2C[C@]1(O)CC1=C2[C@]2(C)CCCC(C)(C)[C@H]2CC1`: the IC50 was found to be 2.3 µM.

The test system of the next experiment is DU-145. The experiment in a line: Cytotoxicity against human DU145 cells assessed as cell viability after 24 hrs by MTT assay. The experiment is classed as functional, cell-based. To be noted: DU-145, 24 h. The method in brief: as §1
As to `C=C1C(=O)[C@H]2C[C@]1(O)CC1=C2[C@]2(C)CCCC(C)(C)[C@H]2CC1`, the IC50 was found to be 3.2 µM.

With `C=C1C(=O)[C@@]23CC[C@H]4[C@@](C)(CCC[C@@]4(C)C(=O)OC)[C@@H]2CC[C@]1(O)C3`, the 50% inhibitory concentration (IC50) worked out at 10.8 µM.

A further experiment has as its system PC-3. The experiment in a line: Reduction in glutathione level in human PC3 cells at 5 uM preincubated for 4 hrs followed by fluorescence probe addition measured after 1 hr by 3-azido-7-(diethylamino)-2H-chromen-2-one fluorescence probe-based confocal microscopic analysis. It counts as functional, cell-based.
Settings: not given
The method in brief: as §3
In the case of `C=C1C(=O)[C@H]2C[C@]1(O)CC1=C2[C@]2(C)CCCC(C)(C)[C@H]2CC1`, the outcome was Active.

In a further experiment the test system is PC-3. Nature of the experiment: Reduction in glutathione level in human PC3 cells preincubated for 4 hrs followed by fluorescence probe addition measured after 1 hr by 3-azido-7-(diethylamino)-2H-chromen-2-one fluorescence probe-based confocal microscopic analysis. It counts as functional, cell-based.
Settings: not given
The method in brief: as §3
As for `C=C1C(=O)[C@@]23CC[C@H]4[C@@](C)(CCC[C@@]4(C)C(=O)OC)[C@@H]2CC[C@]1(O)C3`, the Activity result was “Dose-dependent effect”.

Test system in a further experiment: not listed separately
Nature of the experiment: Cytotoxicity against human SH-SY5Y cells assessed as cell viability after 24 hrs by MTT assay. It counts as functional, cell-based.
Settings: not given
The method in brief:
as §1
For `C=C1C(=O)[C@H]2C[C@]1(O)CC1=C2[C@]2(C)CCCC(C)(C)[C@H]2CC1`, the IC50 stood at 1.6 µM.

In a further experiment the test system is NCI-H1299. The experiment in a line: Cytotoxicity against human NCI-H1299 cells assessed as cell viability after 24 hrs by MTT assay. The experiment is classed as functional, cell-based. To be noted: NCI-H1299, 24 h. The method in brief: as §1
Turning to `C=C1C(=O)[C@H]2C[C@]1(O)CC1=C2[C@]2(C)CCCC(C)(C)[C@H]2CC1`, the half-inhibitory concentration (IC50) was found to be 2.6 µM.

As to `C=C1C(=O)[C@@]23CC[C@H]4[C@@](C)(CCC[C@@]4(C)C(=O)OC)[C@@H]2CC[C@]1(O)C3`, the half-maximal inhibitory concentration (IC50) was 9.2 µM.

Test system in the next experiment: not listed separately
The experiment in a line: Cytotoxicity against human Saos2 cells assessed as cell viability after 24 hrs by MTT assay. The experiment is classed as functional, cell-based. To be noted: SAOS-2, 24 h. The method in brief: as §1
`C=C1C(=O)[C@H]2C[C@]1(O)CC1=C2[C@]2(C)CCCC(C)(C)[C@H]2CC1`: the IC50 stood at 2.4 µM.

Test system in another experiment: not listed separately
The experiment in a line: Cytotoxicity against human HL60 cells assessed as cell viability after 24 hrs by MTT assay. The experiment is classed as functional, cell-based. Conditions: HL-60, 24 h. The method in brief:
as §1
Take `C=C1C(=O)[C@H]2C[C@]1(O)CC1=C2[C@]2(C)CCCC(C)(C)[C@H]2CC1`: the IC50 was 1.9 µM.

For the molecule `C=C1C(=O)[C@@]23CC[C@H]4[C@@](C)(CCC[C@@]4(C)C(=O)OC)[C@@H]2CC[C@]1(O)C3`, the half-maximal inhibitory concentration (IC50) worked out at 1.5 µM.
